Data set [1] is described as follows: Toxicity in Salmonella typhimurium TA1537 assessed as growth inhibition after 1 hr. In kind it is organism-based. Particulars: salmonella enterica subsp. enterica serovar typhimurium, read-out: D50. A digest of the protocol: (§1)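 Overnight shaken L-broth culture from frozen stock. 0.5 mL culture in L broth (10 mL total) with a range of drug concentrations, from nontoxic to clearly toxic, in 50% ethanol. Shaken at 37 °C for 1 h, centrifuged, resuspended in saline, diluted 1 in 10^4, plated in triplicate on L-broth plates, 37 °C, 2 days. Survival = 100Nt/Nc vs untreated. D50 from linear fit of log survival vs dose.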

In data set [2] the test system is Salmonella typhimurium. The data set can be described thus: Mutagenic activity in Salmonella typhimurium TA1537 assessed as mutation frequency at 10^4 times D50 after 1 hr. Type of data set: toxicity, organism-based. Particulars: salmonella enterica subsp. enterica serovar typhimurium. A digest of the protocol: (§2)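 Overnight L-broth culture (0.5 mL) exposed to drug (from 50% ethanol) in 10 mL L broth, 37 °C shaking, 1 h; concentration range from non-toxic to clearly toxic. Cells spun, resuspended in saline, plated in triplicate on minimal plates (1 mM histidine, biotin) and, diluted 1 in 10^4, on L-broth plates; 37 °C, 2 days. D50 interpolated from log % survival vs dose; mutation frequency = 100(MT − MC)/S50, background-corrected.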

Data set [3] in a line: Toxicity in Salmonella typhimurium TA98 assessed as growth inhibition after 1 hr. Particulars: salmonella enterica subsp. enterica serovar typhimurium, read-out: D50. Type of data set: organism-based. In outline: as §1
Data set [4] in a line: Toxicity in Salmonella typhimurium TA100 assessed as growth inhibition after 1 hr. Type of data set: organism-based. To be noted: salmonella enterica subsp. enterica serovar typhimurium, read-out: D50. A digest of the protocol: as §1
In data set [5] the test system is Salmonella typhimurium. The data set is described as follows: Mutagenic activity in Salmonella typhimurium TA98 assessed as mutation frequency at 10^4 times D50 after 1 hr. Type of data set: toxicity, organism-based. To be noted: salmonella enterica subsp. enterica serovar typhimurium. In outline: as §2
Data set [6] concerns Salmonella typhimurium. The data set is described as follows: Mutagenic activity in Salmonella typhimurium TA100 assessed as mutation frequency at 10^4 times D50 after 1 hr. Type of data set: toxicity, organism-based. To be noted: salmonella enterica subsp. enterica serovar typhimurium. A digest of the protocol:
as §2

Consider `CCCS(=O)(=O)Nc1ccc(Nc2c3ccccc3nc3ccccc23)c(OC)c1.CS(=O)(=O)O`, for which the GI50 at 1 h in data set [1] is 77.6 µM. The “log(M50)” value in the data set with Salmonella typhimurium [2] is recorded as -0.7.
As for `CCS(=O)(=O)Nc1ccc(Nc2c3ccccc3nc3ccccc23)c(OC)c1.CS(=O)(=O)O`, the GI50 at 1 h in data set [1] was 93.2 µM. Further, the “log(M50)” value in the data set with Salmonella typhimurium [2] is reported as -0.3.
In the case of `CCCCS(=O)(=O)Nc1ccc(Nc2c3ccccc3nc3ccccc23)c(OC)c1.CS(=O)(=O)O`, in data set [1], the GI50 at 1 h was 69.7 µM. Moreover, the “log(M50)” value in the data set on Salmonella typhimurium [2] is recorded as 0.
`Br.CNc1ccc(Nc2c3ccccc3nc3ccccc23)cc1`: in data set [1], the GI50 at 1 h was 82 µM. Further, the “log(M50)” value in the data set on Salmonella typhimurium [2] was found to be 2.05.
As to `CCNc1ccc(Nc2c3ccccc3nc3ccccc23)cc1.Cl`, the GI50 at 1 h in data set [1] came to 100 µM. For the same compound, the “log(M50)” value with Salmonella typhimurium [2] worked out at 1.88.
Consider `CCCNc1ccc(Nc2c3ccccc3nc3ccccc23)cc1.Cl`, for which the GI50 at 1 h in data set [1] came out at 98.9 µM. Also, in the data set with Salmonella typhimurium [2], the “log(M50)” value came out at 1.67.
Turning to `CCCCNc1ccc(Nc2c3ccccc3nc3ccccc23)cc1.Cl`, the GI50 at 1 h in data set [1] came out at 9.8 µM. For the same compound, the “log(M50)” value in the data set with Salmonella typhimurium [2] is listed as 1.
Turning to `CCCCCCNc1ccc(Nc2c3ccccc3nc3ccccc23)cc1.Cl`, in data set [1], the GI50 at 1 h was 4.4 µM. Besides, in the data set with Salmonella typhimurium [2], the “log(M50)” value is on record as -1.
In the case of `CS(=O)(=O)Nc1ccc(Nc2c3ccccc3nc3ccccc23)cc1.Cl`, the GI50 at 1 h came out at 180 µM in data set [3], 194 µM in data set [4] and 110 µM in data set [1]. Also, the M50 was 0% with Salmonella typhimurium [5], 0% in the data set with Salmonella typhimurium [6] and 127% with Salmonella typhimurium [2]. Besides, the “log(M50)” value in the data set with Salmonella typhimurium [2] is recorded as 2.1.
For `CCS(=O)(=O)Nc1ccc(Nc2c3ccccc3nc3ccccc23)cc1.Cl`, the GI50 at 1 h in data set [1] came out at 81.6 µM. For the same compound, the “log(M50)” value with Salmonella typhimurium [2] is on record as 2.
On to `CCCS(=O)(=O)Nc1ccc(Nc2c3ccccc3nc3ccccc23)cc1.Cl`, for which the GI50 at 1 h in data set [1] was 50.1 µM. Also, the “log(M50)” value with Salmonella typhimurium [2] is recorded as 1.67.
The matching figures for `CCCCS(=O)(=O)Nc1ccc(Nc2c3ccccc3nc3ccccc23)cc1.Cl`: 49.3 µM and 0.78.
Consider `CCCCCS(=O)(=O)Nc1ccc(Nc2c3ccccc3nc3ccccc23)cc1.Cl`, for which, in data set [1], the GI50 at 1 h is 15.6 µM. The “log(M50)” value in the data set with Salmonella typhimurium [2] came out at 0.6.
In the case of `CCCCCCS(=O)(=O)Nc1ccc(Nc2c3ccccc3nc3ccccc23)cc1.Cl`, in data set [1], the GI50 at 1 h worked out at 9.4 µM. The “log(M50)” value in the data set on Salmonella typhimurium [2] stood at 0.3.
In the case of `CC(=O)Nc1ccc2c(Nc3ccc(NS(C)(=O)=O)cc3)c3ccccc3nc2c1.CS(=O)(=O)O`, the GI50 at 1 h in data set [1] was determined as 282 µM. Also, the “log(M50)” value with Salmonella typhimurium [2] is listed as -0.22.
The corresponding values for `CCS(=O)(=O)Nc1ccc(Nc2c3ccccc3nc3cc(NC(C)=O)ccc23)cc1.CS(=O)(=O)O` are 221 µM and 0.
As for `CCCS(=O)(=O)Nc1ccc(Nc2c3ccccc3nc3cc(NC(C)=O)ccc23)cc1.CS(=O)(=O)O`, the GI50 at 1 h in data set [1] is 114 µM. Moreover, the “log(M50)” value in the data set with Salmonella typhimurium [2] was determined as 0.
As to `CCCCS(=O)(=O)Nc1ccc(Nc2c3ccccc3nc3cc(NC(C)=O)ccc23)cc1.CS(=O)(=O)O`, the GI50 at 1 h in data set [1] is 148 µM. For the same compound, the “log(M50)” value in the data set with Salmonella typhimurium [2] is -0.3.
Take `CCCCCS(=O)(=O)Nc1ccc(Nc2c3ccccc3nc3cc(NC(C)=O)ccc23)cc1.CS(=O)(=O)O`: the GI50 at 1 h in data set [1] was 17.7 µM. Further, the “log(M50)” value in the data set with Salmonella typhimurium [2] is -0.1.
Take `CCCCCCS(=O)(=O)Nc1ccc(Nc2c3ccccc3nc3cc(NC(C)=O)ccc23)cc1.CS(=O)(=O)O`: the GI50 at 1 h in data set [1] was 3.1 µM. Further, the “log(M50)” value with Salmonella typhimurium [2] came out at 0.
Turning to `CCCCCS(=O)(=O)Nc1ccc(Nc2c3ccccc3nc3ccccc23)c(OC)c1.CS(=O)(=O)O`, the GI50 at 1 h in data set [1] was 21.1 µM. In the data set with Salmonella typhimurium [2], the “log(M50)” value turned out to be 0.
The matching figures for `CCCCCCS(=O)(=O)Nc1ccc(Nc2c3ccccc3nc3ccccc23)c(OC)c1.CS(=O)(=O)O`: 15.3 µM and 0.
As to `COc1cc(NS(C)(=O)=O)ccc1Nc1c2ccccc2nc2c(C(N)=O)cccc12.Cl`, the GI50 at 1 h in data set [1] worked out at 698 µM. In addition, the “log(M50)” value with Salmonella typhimurium [2] is given as -0.7.
The corresponding values for `CCS(=O)(=O)Nc1ccc(Nc2c3ccccc3nc3c(C(N)=O)cccc23)c(OC)c1.Cl` are 467 µM and 0.18.
The matching figures for `CCCS(=O)(=O)Nc1ccc(Nc2c3ccccc3nc3c(C(N)=O)cccc23)c(OC)c1.Cl`: 642 µM and 0.
With `CCCCS(=O)(=O)Nc1ccc(Nc2c3ccccc3nc3c(C(N)=O)cccc23)c(OC)c1.Cl`, in data set [1], the GI50 at 1 h was 330 µM. The “log(M50)” value in the data set with Salmonella typhimurium [2] is 0.
In the case of `CCCCCS(=O)(=O)Nc1ccc(Nc2c3ccccc3nc3c(C(N)=O)cccc23)c(OC)c1.Cl`, in data set [1], the GI50 at 1 h is 466 µM. Moreover, the “log(M50)” value in the data set with Salmonella typhimurium [2] came to 0.
Take `COc1cccc2c1C(=O)c1c(O)c3c(c(O)c1C2=O)C[C@@](O)(C(C)=O)C[C@@H]3O[C@H]1C[C@H](N)[C@H](O)[C@H](C)O1` [DAUNORUBICIN]: the GI50 at 1 h worked out at 13.1 µM in data set [3], 11.1 µM in data set [4] and 7.4 µM in data set [1]. Further, the M50 in the data set on Salmonella typhimurium [5] came to 20%; in the data set on Salmonella typhimurium [6] it was 4.5%; with Salmonella typhimurium [2] it was 0%. Besides, in the data set on Salmonella typhimurium [2], the “log(M50)” value was 0.
As for `COc1cccc2c1C(=O)c1c(O)c3c(c(O)c1C2=O)C[C@@](O)(C(=O)CO)C[C@@H]3O[C@H]1C[C@H](N)[C@H](O)[C@H](C)O1` [DOXORUBICIN], the figures for the GI50 at 1 h in data set [3], in data set [4] and in data set [1] were 6.1 µM, 11.3 µM and 16.3 µM, respectively. For the same compound, the M50 came out at 14% in the data set on Salmonella typhimurium [5], 0.5% with Salmonella typhimurium [6] and 0% in the data set with Salmonella typhimurium [2]. In the data set on Salmonella typhimurium [2], the “log(M50)” value came to 0.

For the origin of these results see ChEMBL document CHEMBL3227953, “Potential antitumor agents. 30. Mutagenic activity of some 9-anilinoacridines: relationships between structure, mutagenic potential, and antileukemic activity” (J Med Chem, 1979).
